Screening data from PubChem BioAssay.
The sample as a whole holds a higher share of hits than the screen did.
H69AR growth 86K: blocks growth of human H69AR lung tumor cells; H69AR lung tumor viability, ATP luminescence, 72 h; active compounds read low; viability, % at 10 µM; hit rate 6% among 85,000;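 active = viability at or below 40%; inactive = viability above 40%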;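 note: multidrug resistant small cell line overexpressing MRP-1 efflux transporter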
HCT116 PTEN-null: growth suppressors of cells with PTEN tumor suppressor deletion | viability, % at 10 µM | hit rate 1.2% among 140,000 | AID 827 | HCT116 PTEN-null viability, CellTiter-Glo, 60 h; active compounds read low;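 active = viability at or below a set limit, 4 SD under the median of all tested compounds, cut at about 3.7% in these data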;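 note: PTEN knockout HCT116 line with beta catenin targeted HCT116 as companion control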
Fibroblast inh: blocks proliferation of human lung fibroblasts. viability, % at 10 µM. hit rate 1.1% among 85,000. AID 719. LL 47 human lung fibroblast viability, ATP luminescence; active compounds read low;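 active = viability at or below 50% in the single dose screen; inactive = viability above 50%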;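 note: compound exposure lasted 72 h before the ATP readout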
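Signal: luminescent ATP detection, CellTiter-Glo; assay system: LL 47 human lung fibroblasts; input: 1,150 cells/well; incubation: overnight cell rest, 72 h compound treatment at 37 °C; measure: % viability versus median cells-only luminescence; medium: IMEM growth medium with 15% fetal bovine serum; dosing: compound addition at 0.1% DMSO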
HUVEC prolif 384: blocks proliferation of human endothelial cells; HUVEC proliferation, CellTiter-Glo luminescence, 72 h; active compounds read low; viability, % at 10 µM (by protocol); hit rate 1.1% among 86,000;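 active = viability at or below 30%; inactive = viability above 30%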
HCT116 bCat-KO: beta-catenin-lacking colon tumor cell growth suppression. HCT116 beta-catenin knockout viability, CellTiter-Glo, 60 h; active compounds read low. viability, % at 10 µM. hit rate 1.5% among 140,000. AID 818;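 active = viability at or under a set limit, the compound median less 4 SD, cut at about 6% in these data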
Each line names hits and unclear results; the compound was inactive in the other large screens.

CSc1ccc(/C=C/C(=O)c2ccc(NC(C)=O)cc2)cc1	none (no result: H69AR growth 86K, Fibroblast inh, HUVEC prolif 384)
C=CCn1c(Cc2cccs2)nnc1SC/C=C/c1ccccc1	none
CCc1cccc(NC(=O)CCCSc2nc3ccccc3[nH]2)c1	none (no result: H69AR growth 86K, Fibroblast inh, HUVEC prolif 384)
COc1ccc(/C=C/C(=O)c2ccc3c(c2)OCCO3)cc1[N+](=O)[O-]	none (no result: H69AR growth 86K, Fibroblast inh, HUVEC prolif 384)
CCCS(=O)(=O)c1c(S(=O)(=O)CCC)c2cc(CC)ccn2c1C(=O)OC	H69AR growth 86K 24
Nc1nc(Cl)nc2c1ncn2[C@@H]1O[C@H](CO)[C@@H](O)[C@H]1O	H69AR growth 86K 18
CCC(Oc1ccc2c(=O)c(-c3ccccc3OC)coc2c1)C(=O)OCc1ccccc1 (configuration not stated)	none (no result: H69AR growth 86K, Fibroblast inh, HUVEC prolif 384)
CSc1nc(N2CCN(CCO)CC2)c2sc3nc(-c4ccco4)c4c(c3c2n1)CCC4	H69AR growth 86K 0.8 (no result: HCT116 PTEN-null, HCT116 bCat-KO)
Cn1c(=O)c2c(ncn2CC(O)CO)n(C)c1=O (configuration not stated)	none
COc1cccc(C2=CC(c3cc(OC)ccc3OC)n3nnnc3N2)c1 (configuration not stated)	H69AR growth 86K 5.4
COC(=O)c1[nH]c2cc(C)ccc2c1NC(=O)CN1CCCc2ccccc21	HCT116 bCat-KO 5.5 (no result: H69AR growth 86K, Fibroblast inh, HUVEC prolif 384)
Clc1ccc(C2=Nn3c(nnc3-c3n[nH]c4c3CCC4)SC2)cc1	H69AR growth 86K 15.0
COc1ccc(CN(C(C)=O)c2cccc(C)c2C)cc1	H69AR growth 86K 18.8
Cc1ccnc(NC(NC(=O)C(C)C)(C(F)(F)F)C(F)(F)F)c1	none (no result: H69AR growth 86K, Fibroblast inh, HUVEC prolif 384)
CCN(CC)c1nc(N)c2c(N)nc3c(c2c1C#N)CC(c1ccccc1)O3 (configuration not stated)	none
O=C(NCc1ccco1)c1cccc(NS(=O)(=O)c2ccccc2F)c1	none (no result: H69AR growth 86K, Fibroblast inh, HUVEC prolif 384)
Cc1c(C(=O)NC2CCCc3ccccc32)oc2ccc(S(=O)(=O)N3CCCC3)cc12 (configuration not stated)	H69AR growth 86K 35
O=c1c2ccccc2cnn1Cc1n[nH]c(=S)n1-c1ccccc1	none (no result: H69AR growth 86K, Fibroblast inh, HUVEC prolif 384)
O=c1c2ccccc2c(C=Nc2cccc(O)c2)c(O)n1-c1ccc2c(c1)OCO2	HCT116 bCat-KO 3.7 (no result: H69AR growth 86K, Fibroblast inh, HUVEC prolif 384)
O=C(CNc1ccc(C(F)(F)F)cc1[N+](=O)[O-])OCC(=O)c1ccccc1	none
Cc1cc2c(ccc3c2no[n+]3[O-])nn1	H69AR growth 86K 37
Cc1c(-c2nc(N)nc(Nc3ccccc3)n2)oc2ccccc12	H69AR growth 86K 14
O=Cc1ccccc1Oc1ccccc1	none (no result: H69AR growth 86K, Fibroblast inh, HUVEC prolif 384)
CCOC(=O)C1CCCN(CC(=O)Nc2c(C(=O)OC)[nH]c3ccc(Br)cc23)C1 (configuration not stated)	none
Cc1ccc(-c2nn(C)c(=O)c3ccccc23)cc1CNC(=O)Cn1nc(-c2ccccc2)c2ccccc2c1=O	H69AR growth 86K 1.6
O=C(C#Cc1cccc([N+](=O)[O-])c1)c1ccccc1	H69AR growth 86K 2.6, HCT116 PTEN-null 3.7, Fibroblast inh 48.2
CCn1c2ccccc2c2cc(/C=N/n3cn[nH]c3=S)ccc21	H69AR growth 86K 15
CCc1cc2c(=O)c(-c3ccc4c(c3)OCCO4)coc2cc1OC(=O)c1ccco1	H69AR growth 86K 15.1
O=C(Cn1nnc(-c2ccccc2)n1)NCc1ccco1	none
COc1ccc(C(=O)NN/C(C)=C/C(=O)C(F)(F)C(F)(F)C(F)(F)F)cc1	none (no result: H69AR growth 86K, Fibroblast inh, HUVEC prolif 384)
CCOC(=O)CC(=O)CSc1nc2ccc(C)cc2cc1C#N	H69AR growth 86K 3.2
c1ccc(CSc2ncnc3c2cnn3-c2ccccc2)cc1	none (no result: H69AR growth 86K, Fibroblast inh, HUVEC prolif 384)
CC(=O)c1cc2c(cc1NC(=O)c1cc(C)nn1-c1ccccc1)OCO2	H69AR growth 86K 33.4
COc1cc(OC)c(OC)cc1/C=C/C(=O)c1ccc(NS(=O)(=O)c2ccc(C)cc2)cc1	none (no result: H69AR growth 86K, Fibroblast inh, HUVEC prolif 384)
CCOC(=O)COc1ccc(S(=O)(=O)N2CCN(c3ccccc3)CC2)cc1	none (no result: H69AR growth 86K, Fibroblast inh, HUVEC prolif 384)
CCn1c2ccccc2c2cc(Nc3cc(C)nc4ncnn34)ccc21	H69AR growth 86K 31.2, Fibroblast inh 44.8, HUVEC prolif 384 29.8
